Sampled rows, rich in hits. Any-hit rate of the full collection: about 1.9%.
NPY-Y1 PAM-ag: NPY-Y1 receptor potentiators or agonists, primary screen, cell-based. activation, % at 3.6 µM. NPY-Y1 expressing cells, potentiator/agonist activation. hit rate 0.37% among 220,000; in the data active means activation above about 33%, passing the limit was not always enough;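 further: cells stimulated with NPY at EC10 then isoproterenol at EC100; 0% = low agonist plus stimulus and 100% = saturating agonist plus stimulus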
NPY Y2 blocker: NPY-Y2 receptor antagonists, primary screen, cell-based; Neuropeptide Y receptor type 2 (Homo sapiens), P49146; NPY-Y2 expressing cells, antagonist mode; inhibition, % at 2.7 µM; hit rate 0.99% among 140,000; AID 793, 2007;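 further: 0% = vehicle with agonist challenge and 100% = reference antagonist with challenge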
Target sequence (P49146 whole entry, looked up): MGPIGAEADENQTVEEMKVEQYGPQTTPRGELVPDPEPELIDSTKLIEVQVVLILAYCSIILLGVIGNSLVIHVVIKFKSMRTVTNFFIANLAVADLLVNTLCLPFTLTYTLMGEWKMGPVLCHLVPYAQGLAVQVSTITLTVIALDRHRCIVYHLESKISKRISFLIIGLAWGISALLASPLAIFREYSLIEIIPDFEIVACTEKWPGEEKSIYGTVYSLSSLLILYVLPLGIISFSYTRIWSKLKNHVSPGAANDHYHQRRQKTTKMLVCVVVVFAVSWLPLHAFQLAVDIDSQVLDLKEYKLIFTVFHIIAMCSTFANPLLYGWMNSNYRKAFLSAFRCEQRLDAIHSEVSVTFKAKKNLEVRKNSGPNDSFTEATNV
NPY-Y2 PAM-ag: NPY-Y2 potentiators or agonists, primary screen, cell-based | cells expressing NPY-Y2, potentiator/agonist read-out | activation, % at 3.6 µM | hit rate 0.45% among 220,000 | AID 1359, 2008; in the data active means activation above about 27%;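 further: cells stimulated with NPY near EC25 plus isoproterenol at EC100; 0% = vehicle plus submaximal agonist and 100% = vehicle plus saturating agonist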
NPY-Y1 antag: NPY-Y1 receptor antagonists, primary screen, cell-based | HEK293-CNG Y1 cells, membrane potential fluorescence; NPY at EC95, then isoproterenol | inhibition, % at 3.6 µM | hit rate 1% among 200,000 | AID 1040, 2008;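 active means inhibition above the campaign mean inhibition of all tested compounds plus 3 SD, cut at about 20% in these data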;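 further: 0% = DMSO wells given NPY plus isoproterenol and 100% = isoproterenol alone without NPY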
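Material: HEK293 Y1/CNG channel cell line | Also added: NPY (25 nM), isoproterenol (1 µM), Ro 20-1724 (25 µM) | Compound: One concentration, 3.6 µM, in 0.4% DMSO | Schedule: 3 h dye uptake, 1 h room-temperature compound, 45 min post-isoproterenol | Signal: Membrane-potential fluorescent dye readout | Read-out: % inhibition of NPY effect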
NPY-Y1 ant conf: NPY-Y1 receptor antagonists, retest of hits, confirmation, HEK293-CNG cells, membrane potential fluorescence, triplicate | shares compounds with NPY-Y1 antag | cAMP; NPY challenge against isoproterenol-raised cAMP | inhibition, % at 3.6 µM | hit rate 21% among 1,200 | AID 1254, 2008; in the data active means inhibition above about 20%;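 further: 0% = vehicle with agonist plus stimulus and 100% = stimulus alone without agonist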
NPY-Y2 antag ct: NPY-Y2 receptor antagonists, selectivity check, confirmation, counter-screen for NPY-Y1 antagonist project, HEK293-CNG cells, membrane potential fluorescence, triplicate; antagonism; cells given NPY, then isoproterenol; inhibition, % at 3.6 µM; hit rate 28% among 1,200; AID 1255, 2008; shares compounds with NPY-Y1 antag;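 further: 0% = DMSO with agonist challenge and 100% = reference antagonist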
Starred values were filed as active, the others as inactive. Unless noted, no stated cut-off is given here; in the data, active means inhibition above about 17%; inactive means the rest.

Cn1c(=O)c([N+](=O)[O-])c(NCc2ccccc2Cl)c2ccccc21 was read as NPY-Y1 PAM-ag 10 and NPY-Y2 PAM-ag -12.
O=C(NCC1CCCO1)c1cc(-c2ccco2)nc2ccccc12 (centres undefined) was read as NPY-Y1 PAM-ag 6, NPY Y2 blocker -2, NPY-Y2 PAM-ag 1 and NPY-Y1 antag 9.
For COc1cccc(NC(=O)c2ccccc2-c2nc(-c3ccc(F)cc3)no2)c1 the results were NPY-Y1 PAM-ag -57, NPY Y2 blocker 8, NPY-Y2 PAM-ag -20, NPY-Y1 antag 22*, NPY-Y1 ant conf 14 and NPY-Y2 antag ct 12.
Cn1c(N)c(C(=O)COc2ccc(Cl)cc2Cl)c(=O)n(C)c1=O was read as NPY-Y1 PAM-ag 7, NPY-Y2 PAM-ag 3 and NPY-Y1 antag 5.
Screening CCn1c(SCc2ccc(C#N)cc2)nnc1-c1cccc(Cl)c1 returned NPY-Y1 PAM-ag -24, NPY Y2 blocker 5, NPY-Y2 PAM-ag -2 and NPY-Y1 antag 4.
Screening CCCn1c(SCC(=O)Nc2ccccc2N2CCCCC2)nc2c1c(=O)n(C)c(=O)n2C returned NPY-Y1 PAM-ag -33, NPY Y2 blocker 11, NPY-Y2 PAM-ag -12, NPY-Y1 antag 26*, NPY-Y1 ant conf 15 and NPY-Y2 antag ct 13.
Screening COc1ccccc1Oc1ccc2c(c1)C(=O)N(c1cccc(O)c1)C2=O returned NPY-Y1 PAM-ag 4, NPY Y2 blocker 5, NPY-Y2 PAM-ag 0 and NPY-Y1 antag 13.
For COc1ccc(NC(=O)C(c2ccccc2)N2CCN(c3ccccn3)CC2)cc1Cl (centres undefined) the results were NPY-Y1 PAM-ag -2, NPY-Y2 PAM-ag -16 and NPY-Y1 antag 9.
Screening COc1ccccc1NC(=O)Cc1noc(CSc2cc(C)c3ccccc3n2)n1 returned NPY-Y1 PAM-ag -27, NPY Y2 blocker 13, NPY-Y2 PAM-ag -18, NPY-Y1 antag 20*, NPY-Y1 ant conf 9 and NPY-Y2 antag ct 7.
`COc1ccc(/C=N/NC(=O)c2ccccc2OCc2ccccc2)c(OC)c1` gave NPY-Y1 PAM-ag -41, NPY-Y2 PAM-ag -64, NPY-Y1 antag 25*, NPY-Y1 ant conf 7 and NPY-Y2 antag ct 15.
`COc1ccc(CNCCNC(=O)c2cccs2)c(OC)c1OC` gave NPY-Y1 PAM-ag 1, NPY-Y2 PAM-ag -4 and NPY-Y1 antag 5.
`CC(C)(C)N(NC(=O)c1ccccc1)C(=O)c1ccc(C(=O)N(NC(=O)c2ccccc2)C(C)(C)C)cc1` gave NPY-Y1 PAM-ag -7, NPY Y2 blocker 2, NPY-Y2 PAM-ag 8 and NPY-Y1 antag 4.
For CC1=CCC2C(=O)N(c3ccc(C)cc3)C(=O)C2C1 (centres undefined) the results were NPY-Y1 PAM-ag -33, NPY Y2 blocker 2, NPY-Y2 PAM-ag -29 and NPY-Y1 antag 1.
For CN1CCN(c2nc(-c3cccnc3)nc3scc(-c4ccccc4)c23)CC1 the results were NPY-Y1 PAM-ag -38, NPY-Y2 PAM-ag -23, NPY-Y1 antag 28*, NPY-Y1 ant conf 7 and NPY-Y2 antag ct 13.
Cc1ccc(SCC(=O)N=C2NC(=O)CS2)cc1 was read as NPY-Y1 PAM-ag -21, NPY-Y2 PAM-ag -24, NPY-Y1 antag 23*, NPY-Y1 ant conf 14 and NPY-Y2 antag ct 11.
`Cc1cc(C(=O)Cn2nc(C(=O)O)c3ccccc3c2=O)c(C)n1-c1cccc(C(F)(F)F)c1` gave NPY-Y1 PAM-ag -19 and NPY-Y2 PAM-ag -20.
COc1cccc(NC(=O)c2ccccc2-c2nc(-c3ccccc3)no2)c1 was read as NPY-Y1 PAM-ag -64, NPY Y2 blocker 15, NPY-Y2 PAM-ag -45, NPY-Y1 antag 26*, NPY-Y1 ant conf 12 and NPY-Y2 antag ct 9.
`COC(=O)Nc1ccc(S(=O)(=O)NCc2ccccn2)cc1` gave NPY-Y1 PAM-ag 6, NPY-Y2 PAM-ag 8, NPY-Y1 antag 41*, NPY-Y1 ant conf 5 and NPY-Y2 antag ct 0.
COc1ccc(C(=O)C[n+]2cc(-c3ccc(OC)cc3)n3c2CCCC3)cc1 was read as NPY-Y1 PAM-ag 4, NPY-Y2 PAM-ag -1 and NPY-Y1 antag 1.
Screening O=C(Nc1ccccc1)/C(=C/c1ccccc1)c1ccccc1 returned NPY-Y1 PAM-ag -3, NPY Y2 blocker 9, NPY-Y2 PAM-ag -10 and NPY-Y1 antag 6.
